These results are taken from ChEMBL document CHEMBL1142378, “Characterization and crystal structure of Escherichia coli KDPGal aldolase” (Bioorg Med Chem, 2008).

Data set [1] deals with T1, KHG/KDPG aldolase (Escherichia coli (strain K12)), P0A955 [T161A].
T1 sequence (whole entry): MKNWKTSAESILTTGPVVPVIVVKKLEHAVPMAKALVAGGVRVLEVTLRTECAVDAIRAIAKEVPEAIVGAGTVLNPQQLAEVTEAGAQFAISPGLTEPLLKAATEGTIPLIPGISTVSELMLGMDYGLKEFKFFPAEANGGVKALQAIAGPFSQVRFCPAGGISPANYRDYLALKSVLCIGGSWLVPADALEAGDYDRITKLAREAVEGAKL
Kind of data set: Ratio of kcat to Km of Escherichia coli KDPG aldolase T161A mutant. Put shortly: (§1)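 KDPG aldolase T161A or T161V mutants were expressed from the pET plasmid in DF71 (eda–) cells, induced with 1 mM IPTG at 25 °C for 16 h, and purified on nickel resin. Assays used 20 mM HEPES pH 7.0, 0.42 mM NADH, KDPG at 0.2×–5× KM and 105 U rabbit-muscle L-lactate dehydrogenase, started with enzyme. A340 was monitored for 5 min, and initial velocities were fitted to Michaelis–Menten.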

Data set [2] has as its system Escherichia coli. Kind of data set: Ratio of kcat to Km for Escherichia coli KDPGal aldolase. Put shortly: (§2)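 The enzyme started a coupled L-lactate dehydrogenase assay in 20 mM HEPES pH 7.0 with 0.42 mM NADH, KDPGal at 0.2×–5× KM and 105 U LDH. The A340 decrease was followed for 5 min. Initial slopes were fitted to Michaelis–Menten.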
The subject of data set [3] is Escherichia coli. Nature of the data set: Ratio of kcat to Km of Escherichia coli KDPG aldolase. The gist of the method: (§3)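 Wild-type KDPG aldolase activity toward KDPG (0.2×–5× KM) was read through a coupled L-lactate dehydrogenase system: 20 mM HEPES pH 7.0, 0.42 mM NADH, 105 U LDH. Aldolase was added to start the reaction, NADH loss was followed at 340 nm for 5 min, and Michaelis–Menten fits gave the parameters.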

Data set [4] deals with T2, 2-dehydro-3-deoxy-6-phosphogalactonate aldolase (Escherichia coli (strain K12)), Q6BF16 [V154A].
T2 sequence (whole entry): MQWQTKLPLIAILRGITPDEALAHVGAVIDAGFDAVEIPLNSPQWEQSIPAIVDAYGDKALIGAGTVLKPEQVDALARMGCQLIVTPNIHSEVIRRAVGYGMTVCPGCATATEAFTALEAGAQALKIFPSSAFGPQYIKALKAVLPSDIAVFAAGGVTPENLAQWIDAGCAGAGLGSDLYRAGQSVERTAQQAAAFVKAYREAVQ
Nature of the data set: Ratio of kcat to Km for Escherichia coli KDPGal aldolase V154A mutant. The gist of the method:
(§4)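 V154A or V154T KDPGal aldolase was made by Quikchange and expressed in DF71 (eda–) cells, with 1 mM IPTG induction at 25 °C for 16 h. It was nickel-affinity purified. Retro-aldol cleavage of KDPGal (0.2×–5× KM) was coupled to L-lactate dehydrogenase (105 U) in 20 mM HEPES pH 7.0 with 0.42 mM NADH. Aldolase was added last, and A340 loss was read over 5 min. Kinetic constants came from Michaelis–Menten fits of initial rates.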

Data set [5] deals with Escherichia coli. Kind of data set: Activity of Escherichia coli KDPGal aldolase. The gist of the method:
as §2

The subject of data set [6] is T3, KHG/KDPG aldolase (Escherichia coli (strain K12)), P0A955 [T161V].
T3 sequence (whole entry): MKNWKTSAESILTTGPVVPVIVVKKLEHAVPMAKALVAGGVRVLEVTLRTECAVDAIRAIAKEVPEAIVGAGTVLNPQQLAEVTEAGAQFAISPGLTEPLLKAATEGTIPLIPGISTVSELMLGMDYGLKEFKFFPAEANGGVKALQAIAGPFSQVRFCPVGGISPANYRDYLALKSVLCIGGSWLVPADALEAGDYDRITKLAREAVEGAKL
Kind of data set: Ratio of kcat to Km of Escherichia coli KDPG aldolase T161V mutant. Put shortly: as §1

The subject of data set [7] is Escherichia coli. Nature of the data set: Activity of Escherichia coli KDPG aldolase. Put shortly: as §3
For data set [8], the system named is T4, 2-dehydro-3-deoxy-6-phosphogalactonate aldolase (Escherichia coli (strain K12)), Q6BF16 [V154T].
T4 sequence (whole entry): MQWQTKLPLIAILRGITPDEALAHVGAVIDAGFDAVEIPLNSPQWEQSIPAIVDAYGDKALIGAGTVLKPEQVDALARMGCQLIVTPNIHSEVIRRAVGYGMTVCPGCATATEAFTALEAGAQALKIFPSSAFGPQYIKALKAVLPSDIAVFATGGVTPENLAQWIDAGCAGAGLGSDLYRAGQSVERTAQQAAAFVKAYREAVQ
Kind of data set: Ratio of kcat to Km for Escherichia coli KDPGal aldolase V154T mutant. The gist of the method: as §4

Substrate in data set [9]: O=C(O)C(=O)C[C@H](O)[C@@H](O)COP(=O)(O)O
Kind of data set: (§5) Activity of Escherichia coli KDPGal aldolase V154T mutant. Put shortly: as §4

Substrate in data set [10]: O=C(O)C(=O)C[C@H](O)[C@H](O)COP(=O)(O)O
Described as §5. Put shortly:
as §4

Substrate in data set [11]: O=C(O)C(=O)C[C@H](O)[C@@H](O)COP(=O)(O)O
Nature of the data set: (§6) Activity of Escherichia coli KDPGal aldolase V154A mutant. Put shortly:
as §4

Substrate in data set [12]: O=C(O)C(=O)C[C@H](O)[C@H](O)COP(=O)(O)O
The data set is described as §6. Put shortly: as §4

Take `O=C(O)C(=O)C[C@H](O)[C@H](O)COP(=O)(O)O`: the Ratio in data set [1] was 58 mM⁻¹ s⁻¹; with Escherichia coli [2], 1.1 mM⁻¹ s⁻¹; in the data set on Escherichia coli [3], 800 mM⁻¹ s⁻¹; in data set [4], 0.02 mM⁻¹ s⁻¹; in data set [6] it was 0.07 mM⁻¹ s⁻¹; in [8], 0.1 mM⁻¹ s⁻¹. For the same molecule, the Km was 1300 µM in the data set on Escherichia coli [5] and 100 µM with Escherichia coli [7]. The values for the kcat in the data set with Escherichia coli [5] and with Escherichia coli [7] were 1.4 s⁻¹ and 80 s⁻¹, respectively.
Take `O=C(O)C(=O)C[C@H](O)[C@@H](O)COP(=O)(O)O`: the Ratio in data set [1] was determined as 5 mM⁻¹ s⁻¹; in the data set with Escherichia coli [2] it was 19 mM⁻¹ s⁻¹; in the data set on Escherichia coli [3] it was 2.8 mM⁻¹ s⁻¹; in data set [4] it was 1.3 mM⁻¹ s⁻¹; in data set [6], 0.1 mM⁻¹ s⁻¹; in data set [8] it was 0.7 mM⁻¹ s⁻¹. Also, the Km turned out to be 200 µM with Escherichia coli [5] and 600 µM in the data set with Escherichia coli [7]. For the same molecule, the kcat in the data set on Escherichia coli [5] is 3.8 s⁻¹; in the data set on Escherichia coli [7] it was 1.7 s⁻¹.

B1: 2-dehydro-3-deoxy-6-phosphogalactonate aldolase (Escherichia coli (strain K12)), Q6BF16 V154T (protein)
chain: MQWQTKLPLIAILRGITPDEALAHVGAVIDAGFDAVEIPLNSPQWEQSIPAIVDAYGDKALIGAGTVLKPEQVDALARMGCQLIVTPNIHSEVIRRAVGYGMTVCPGCATATEAFTALEAGAQALKIFPSSAFGPQYIKALKAVLPSDIAVFATGGVTPENLAQWIDAGCAGAGLGSDLYRAGQSVERTAQQAAAFVKAYREAVQ
As to B1, in data set [9], the Km came to 300 µM and the turnover number (kcat) worked out at 0.2 s⁻¹. In data set [10], the Km was 90 µM and the kcat came out at 0.01 s⁻¹.

B2: 2-dehydro-3-deoxy-6-phosphogalactonate aldolase (Escherichia coli (strain K12)), Q6BF16 V154A (protein)
chain: MQWQTKLPLIAILRGITPDEALAHVGAVIDAGFDAVEIPLNSPQWEQSIPAIVDAYGDKALIGAGTVLKPEQVDALARMGCQLIVTPNIHSEVIRRAVGYGMTVCPGCATATEAFTALEAGAQALKIFPSSAFGPQYIKALKAVLPSDIAVFAAGGVTPENLAQWIDAGCAGAGLGSDLYRAGQSVERTAQQAAAFVKAYREAVQ
With B2, in data set [11], the Km was determined as 400 µM and the kcat came to 0.5 s⁻¹. Further, in data set [12], the Michaelis-Menten constant (Km) came out at 300 µM and the kcat amounted to 0.007 s⁻¹.

As a reminder, the Km is the concentration of substrate that gives half-maximal velocity. What is called kcat is the maximal rate divided by the concentration of active sites.
